From PubChem BioAssay
CHOP inh – inhibitors of CHOP promoter induction, primary screen, cell-based, unfolded protein response, luciferase reporter | CHO-K1 CHOP-promoter luciferase, tunicamycin-induced, 15-18 h | inhibition, % at 10 µM | actives 3.8% (n = 220,000);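 active means compounds that reduced the stress-induced luciferase reporter signal by more than about 70% of percent inhibition, limit read from the data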;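 further: 0% = tunicamycin plus vehicle and 100% = wells without tunicamycin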
UPR CHOP act – activators of apoptotic CHOP UPR arm, primary screen, cell-based, CHO-CHOP luciferase reporter, luminescence, uHTS | UPR activation; percent of tunicamycin response over DMSO baseline | activation, % at 10 µM | actives 0.34% (n = 330,000) | AID 449763, 2010;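 active means at 10 µM dose, activation of 40% or more, normalized to positive control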;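 further: 100% = tunicamycin at 10 µg/mL and 0% = DMSO alone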
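Material: CHO-CHOP cells, stable luciferase reporter of PERK-eIF2a-CHOP signalling; quantity: 500 reporter cells seeded per well; buffer or medium: F12 medium containing 10% fetal bovine serum; compound: one dose, 10 µM in 0.5% DMSO; incubation: 6 h compound treatment, 37 °C; measured by: Steady-Glo luciferase luminescence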
MPTP block – mitochondrial permeability transition pore inhibitors, primary screen, biochemical, isolated mouse mitochondria, absorbance. Ca2+ swelling absorbance, 30 min. actives 1.4% (n = 360,000). inhibition, % at 10 µM;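 active means inhibition of 50% or more, scaled per plate between neutral and stimulator controls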;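 further: 0% = DMSO wells given calcium and 100% = 1 mM EGTA wells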
XBP1 UPR activ – activators of adaptive XBP1 UPR arm, primary screen, cell-based, CHO-XBP1 luciferase reporter, luminescence, uHTS. activation, % at 20 µM. IRE1-XBP1 UPR activation; percent of tunicamycin response, DMSO as zero. actives 0.33% (n = 330,000);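 active means versus positive control, 20 µM dose yields 30% or more activation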;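 further: 100% = tunicamycin at 10 µg/mL and 0% = DMSO only wells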
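Signal: luciferase luminescence; Assay system: CHO-XBP1 luciferase reporter cells; Amount: one thousand reporter cells per well; Dosing: 20 µM single concentration, DMSO 1%; Benchmarks: high control tunicamycin 10 µg/mL final, low control DMSO vehicle only; Schedule: 6 h compound exposure at 37 °C, 5% CO2; Evaluation: percent activation relative to tunicamycin reference.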
NR3A LBD binder – binders of NR3A ligand-binding domain, primary screen, biophysical, differential scanning fluorimetry, uHTS; Glutamate receptor ionotropic, NMDA 3A (GRIN3A) ligand-binding domain; NR3A LBD differential scanning fluorimetry, Tm shift; 0% = protein alone, 100% = glycine-bound protein; Tm shift relative to glycine control, % at 25 µM; actives 2.5% (n = 340,000);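 active means melting temperature shift of at least 10% of the positive control shift, at one fixed dose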
aDG glyco act – activators of alpha-DG glycosylation, primary screen, uHTS, Pro5-aDG cells, AlphaScreen | alpha-DG glycosylation AlphaScreen (IIH6); 0% Pro5, 100% B10-LARGE cell signal | activation, % at 10 µM | actives 0.22% (n = 360,000) | AID 624168, 2012;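 active means activation of at least 8% versus controls, or a plate z-score of at least 8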;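 further: Pro5 are CHO cells carrying HIG-tagged alpha-DG that lacks glycosylation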
* = called active by the depositor; · = no result given. Only some compounds are listed: those with a hit (about 5.6% of all), similar ones and a draw of the others.

SMILES	CHOP inh	UPR CHOP act	MPTP block	XBP1 UPR activ	NR3A LBD binder	aDG glyco act
Cc1ccc(NC(=O)c2ccc(-c3nn(C)c(=O)c4ccccc34)cc2)cc1	74*	-1	5	0	-9	1
O=C(c1ccc(Cl)cc1)[C@@H]1[C@@H]2C(=O)N(c3cccc4ccccc34)C(=O)[C@@H]2C2c3ccccc3C=NN21 (stereo not given in full)	14	-2	0	-3	-1	0
CCOC(=O)c1c(NC(=O)CSc2n[nH]c(CNc3ccccc3)n2)sc(C)c1C	91*	0	10	-4	-3	1
Cc1ccsc1/C=N/NC(=O)c1c[nH]c2ccccc12	13	7	0	1	15*	0
O=C(N/N=C/c1ccccn1)c1c[nH]c2ccccc12	9	5	2	2	4	0
COc1ccc(/C=N/Nc2nccnc2Cl)cc1	72*	-5	0	-5	12*	0
CC1CCN(Cc2c(C(=O)N/N=C/c3cc(Cl)ccc3O)nnn2-c2nonc2N)CC1	·	-3	0	3	9	1
O=C1C(Oc2ccccc2)C(c2ccc3c(c2)OCO3)N1CCc1ccc(F)cc1 (stereo not given)	2	0	-1	-1	13*	0
CC1=NN(c2ccccc2)C(=O)C1N=Nc1cccc(O)c1 (stereo not given)	·	5	5	1	0	0
Cc1ccc(-c2csc(N3CCC(C(N)=O)(N4CCCCC4)CC3)n2)cc1	82*	0	5	-1	-12	0
Cn1c(O)c(C2=c3ccccc3=NC2=O)[nH]c1=S	84*	1	4	-1	-1	0
Cc1cccn2cc(-c3ccc(S(=O)(=O)N4CCOCC4)cc3)nc12	71*	-1	2	1	-8	0
Cc1[nH]c2ccccc2c1/C=N/NC(=O)c1cccc(S(=O)(=O)Nc2cccc(C(F)(F)F)c2)c1	-3	1	-6	-2	28*	0
O=C1NC(=O)/C(=C/c2ccc(-c3cc(C(=O)O)ccc3Cl)o2)S1	·	2	0	-4	-5	0
CC(C)Oc1ccccc1/C=N/Nc1ccccc1[N+](=O)[O-]	76*	1	2	-2	-7	-1
CC(=O)Nc1ccc(NC(=O)c2ccc(NC(=O)c3ccccc3)cc2)cc1	·	0	0	-1	28*	0
Nc1ccc2nc(SCc3ccc([N+](=O)[O-])cc3)sc2c1	25	4	0	-2	-3	0
CCCCn1c(CN(Cc2ccccc2)Cc2ccccc2)nc2c1c(=O)n(C)c(=O)n2C	·	-1	-1	4	25*	0
O=C(OC(c1ccc(NS(=O)(=O)c2ccccc2)cc1)(C(F)(F)F)C(F)(F)F)c1ccccc1	92*	2	19	3	-1	0
CCCCCCCCCCCC(=O)NC(C(=O)OCC)C(O)c1cccc([N+](=O)[O-])c1 (stereo not given)	92*	3	50	0	-4	4
N#CCC(C(=O)c1cccnc1)c1ccccc1 (stereo not given)	·	·	-1	·	·	0
N#CCSc1nnc(COc2ccc3ccccc3c2)o1	13	1	2	0	15*	1
CC(=O)Nc1ccc(Nc2nc(-c3cc4ccccc4oc3=O)cs2)cc1	·	15	1	8	4	0
COc1ccc2cc(/C=C/C(=O)N3CCN(CC(=O)N4CCCCCC4)CC3)ccc2c1	·	3	0	1	-2	0
NC(=O)c1sc2nc(N3CCCCC3)c3c(c2c1N)CCCC3	92*	0	-1	1	0	0
c1ccc(-c2nc3ccccn3c2NCc2ccc3c(c2)OCO3)cc1	7	0	-1	0	-2	0
COC(=O)Cc1ccc(NC(=S)NCCO)cc1	10	0	-1	-1	3	0
Cc1cc(N)n2ncc(-c3ccccc3)c2n1	-8	5	0	1	-23	0
Cc1ccccc1C(=O)c1cccn1CC(=O)NC(C)c1ccccc1 (stereo not given)	·	-1	1	-4	-5	0
